Calls of active or inactive are those of the source. The rule behind the calls is not given here.
Columns and labels:
[1] = system: Rattus norvegicus; test: Neurotoxicity in Sprague-Dawley rat at 30 mg/kg, po after 4 hrs; type: toxicity, organism-based; details: in vivo
Outline: (§1)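 Sprague-Dawley rats were given 30 mg/kg orally in 0.5% methylcellulose. Neurotoxicity was checked at 0.25, 0.5, 1.0, 2.0 and 4 h after dosing. Results are given as number of rats showing neurotoxicity/number tested.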

[2] = system: Rattus norvegicus; test: Neurotoxicity in Sprague-Dawley rat at 30 mg/kg, po after 2 hrs; type: toxicity, organism-based; details: in vivo; outline: as §1
[3] = system: Rattus norvegicus; test: Neurotoxicity in Sprague-Dawley rat at 30 mg/kg, po after 1 hr; type: toxicity, organism-based; details: in vivo; outline: as §1
[4] = system: Rattus norvegicus; test: Neurotoxicity in Sprague-Dawley rat at 30 mg/kg, po after 0.25 hrs; type: toxicity, organism-based; details: in vivo; outline: as §1
[5] = system: Rattus norvegicus; test: Neurotoxicity in Sprague-Dawley rat at 30 mg/kg, po after 0.5 hrs; type: toxicity, organism-based; details: in vivo; outline: as §1
[6] = system: Rattus norvegicus; test: Anticonvulsant activity in Sprague-Dawley rat assessed as protection against maximal electroshock-induced seizures at 30 mg/kg, po after 4 hrs; type: functional, organism-based
Outline: (§2)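 Sprague-Dawley rats were given 30 mg/kg p.o. in 0.5% methylcellulose. Maximal electroshock was applied at 0.25, 0.5, 1.0, 2.0 and 4 h after dosing. Results are reported as number of rats protected / number tested.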

[7] = system: Rattus norvegicus; test: Anticonvulsant activity in Sprague-Dawley rat assessed as protection against maximal electroshock-induced seizures at 30 mg/kg, po after 2 hrs; type: functional, organism-based; outline: as §2
[8] = system: Rattus norvegicus; test: Anticonvulsant activity in Sprague-Dawley rat assessed as protection against maximal electroshock-induced seizures at 30 mg/kg, po after 1 hr; type: functional, organism-based; outline: as §2
[9] = system: Rattus norvegicus; test: Anticonvulsant activity in Sprague-Dawley rat assessed as protection against maximal electroshock-induced seizures at 30 mg/kg, po after 0.5 hrs; type: functional, organism-based; outline: as §2
[10] = system: Rattus norvegicus; test: Anticonvulsant activity in Sprague-Dawley rat assessed as protection against maximal electroshock-induced seizures at 30 mg/kg, po after 0.25 hrs; type: functional, organism-based; outline: as §2
[11] = system: Mus musculus; test: Neurotoxicity in albino Carworth Farms No.1 mouse at 300 mg/kg, ip after 0.5 hrs by rotarod test; type: toxicity, organism-based; details: in vivo
Outline: (§3)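 Mice (albino Carworth Farms No.1) were dosed i.p. at 30, 100 or 300 mg/kg in 0.5% methylcellulose. They were tested 0.5 and 4 h later on a 1-inch knurled rod rotating at 6 rpm. Neurotoxicity was scored if a mouse could not stay on the rod for at least 1 min in each of three trials. Results are given as animals toxic/animals tested, with deaths noted.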

[12] = system: Mus musculus; test: Neurotoxicity in albino Carworth Farms No.1 mouse at 100 mg/kg, ip after 0.5 hrs by rotarod test; type: toxicity, organism-based; details: in vivo; outline: as §3
[13] = system: Mus musculus; test: Anticonvulsant activity in albino Carworth Farms No.1 mouse assessed as protection against subcutaneous dosed pentetrazol-induced seizures at 300 mg/kg, ip after 4 hrs; type: functional, organism-based
Outline: (§4)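 Mouse i.p. screen in Carworth Farms No.1 albino mice at 30, 100 or 300 mg/kg in 0.5% methylcellulose. Testing was at 0.5 and 4 h after injection, by maximal electroshock or by subcutaneous pentetrazol challenge. Scoring was number protected / number used.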

[14] = system: Mus musculus; test: Neurotoxicity in albino Carworth Farms No.1 mouse at 30 mg/kg, ip after 0.5 hrs by rotarod test; type: toxicity, organism-based; details: in vivo; outline: as §3
[15] = system: Mus musculus; test: Anticonvulsant activity in albino Carworth Farms No.1 mouse assessed as protection against subcutaneous dosed pentetrazol-induced seizures at 300 mg/kg, ip after 0.5 hrs; type: functional, organism-based; outline: as §4
[16] = system: Mus musculus; test: Anticonvulsant activity in albino Carworth Farms No.1 mouse assessed as protection against subcutaneous dosed pentetrazol-induced seizures at 100 mg/kg, ip after 4 hrs; type: functional, organism-based; outline: as §4
[17] = system: Mus musculus; test: Anticonvulsant activity in albino Carworth Farms No.1 mouse assessed as protection against subcutaneous dosed pentetrazol-induced seizures at 100 mg/kg, ip after 0.5 hrs; type: functional, organism-based; outline: as §4
[18] = system: Mus musculus; test: Anticonvulsant activity in albino Carworth Farms No.1 mouse assessed as protection against subcutaneous dosed pentetrazol-induced seizures at 30 mg/kg, ip after 4 hrs; type: functional, organism-based; outline: as §4
[19] = system: Mus musculus; test: Anticonvulsant activity in albino Carworth Farms No.1 mouse assessed as protection against subcutaneous dosed pentetrazol-induced seizures at 30 mg/kg, ip after 0.5 hrs; type: functional, organism-based; outline: as §4
[20] = system: Mus musculus; test: Anticonvulsant activity in albino Carworth Farms No.1 mouse assessed as protection against maximal electroshock-induced seizures at 300 mg/kg, ip after 4 hrs; type: functional, organism-based; outline: as §4
[21] = system: Mus musculus; test: Anticonvulsant activity in albino Carworth Farms No.1 mouse assessed as protection against maximal electroshock-induced seizures at 300 mg/kg, ip after 0.5 hrs; type: functional, organism-based; outline: as §4
[22] = system: Mus musculus; test: Anticonvulsant activity in albino Carworth Farms No.1 mouse assessed as protection against maximal electroshock-induced seizures at 100 mg/kg, ip after 4 hrs; type: functional, organism-based; outline: as §4
[23] = system: Mus musculus; test: Anticonvulsant activity in albino Carworth Farms No.1 mouse assessed as protection against maximal electroshock-induced seizures at 100 mg/kg, ip after 0.5 hrs; type: functional, organism-based; outline: as §4
[24] = system: Mus musculus; test: Anticonvulsant activity in albino Carworth Farms No.1 mouse assessed as protection against maximal electroshock-induced seizures at 30 mg/kg, ip after 0.5 hrs; type: functional, organism-based; outline: as §4
[25] = system: Mus musculus; test: Anticonvulsant activity in albino Carworth Farms No.1 mouse assessed as protection against maximal electroshock-induced seizures at 30 mg/kg, ip after 4 hrs; type: functional, organism-based; outline: as §4
[26] = system: Mus musculus; test: Neurotoxicity in albino Carworth Farms No.1 mouse at 30 mg/kg, ip after 4 hrs by rotarod test; type: toxicity, organism-based; details: in vivo; outline: as §3
[27] = system: Mus musculus; test: Neurotoxicity in albino Carworth Farms No.1 mouse at 100 mg/kg, ip after 4 hrs by rotarod test; type: toxicity, organism-based; details: in vivo; outline: as §3
[28] = system: Mus musculus; test: Neurotoxicity in albino Carworth Farms No.1 mouse at 300 mg/kg, ip after 4 hrs by rotarod test; type: toxicity, organism-based; details: in vivo; outline: as §3
[29] = Lipophilicity of the compound using 95% methanol in water at 1 mg/ml by RT-TLC analysis; type: physicochemical; details: buffer
Outline: (§5)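 Reversed-phase TLC with a methanol–water mobile phase at the stated methanol content (v/v). Compounds were spotted from 1 mg/mL methanol solutions after 1 h chamber saturation and located under UV light. Rf was measured and RM = log(1/Rf − 1) calculated.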

[30] = Lipophilicity of the compound using 90% methanol in water at 1 mg/ml by RT-TLC analysis; type: physicochemical; details: buffer; outline: as §5
[31] = Lipophilicity of the compound using 85% methanol in water at 1 mg/ml by RT-TLC analysis; type: physicochemical; details: buffer; outline: as §5
[32] = Lipophilicity of the compound using 75% methanol in water at 1 mg/ml by RT-TLC analysis; type: physicochemical; details: buffer; outline: as §5
[33] = Lipophilicity of the compound using 65% methanol in water at 1 mg/ml by RT-TLC analysis; type: physicochemical; details: buffer; outline: as §5
[34] = Lipophilicity of the compound at 1 mg/ml by RT-TLC analysis relative to 0% methanol; type: physicochemical; details: methanol/water
Outline: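 Reversed-phase TLC used methanol–water mobile phases of 95–65% methanol. Compounds were applied from 1 mg/mL methanol solutions after 1 h chamber saturation, with UV detection. RM = log(1/Rf − 1) was calculated at each methanol level and extrapolated linearly (RM = RM0 + bC) to 0% methanol to give RM0.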

| SMILES | Activity [11] | Activity [12] | Activity [13] | Activity [14] | Activity [15] | Activity [16] | Activity [17] | Activity [18] | Activity [19] | Activity [20] | Activity [21] | Activity [22] | Activity [23] | Activity [24] | Activity [25] | Rm [29] | Rm [30] | Rm [31] | Rm [32] | Rm [33] | further results |
| --- | --- | --- | --- | --- | --- | --- | --- | --- | --- | --- | --- | --- | --- | --- | --- | --- | --- | --- | --- | --- | --- |
| CC(=O)OC(C)CNC(=O)/C=C/c1ccccc1 (racemic) | Non-toxic | Non-toxic | inactive | Non-toxic | Active | inactive | inactive | inactive | inactive | Active | Active | inactive | inactive | inactive | inactive | -0.58 | -0.48 | -0.19 | -0.1 | 0.25 | Activity [1]: Non-toxic; Activity [2]: Non-toxic; Activity [3]: Non-toxic; Activity [4]: Non-toxic; Activity [5]: Non-toxic; Activity [6]: inactive; Activity [7]: inactive; Activity [8]: inactive; Activity [9]: inactive; Activity [10]: inactive; Activity [26]: Non-toxic; Activity [27]: Non-toxic; Activity [28]: Non-toxic; Rm [34]: 2.003 |
| CC(=O)CNC(=O)/C=C/c1ccccc1 | Non-toxic | Non-toxic | inactive | Non-toxic | inactive | inactive | inactive | inactive | inactive | inactive | Active | inactive | inactive | inactive | inactive | -0.63 | -0.52 | -0.33 | -0.21 | 0.05 | Activity [26]: Non-toxic; Activity [27]: Non-toxic; Activity [28]: Non-toxic; Rm [34]: 1.478 |
| CCC(COC(C)=O)NC(=O)/C=C/c1ccccc1 (stereo not given) | Non-toxic | Non-toxic | inactive | Non-toxic | inactive | inactive | inactive | inactive | inactive | inactive | inactive | inactive | inactive | inactive | inactive | -0.58 | -0.43 | -0.14 | -0.05 | 0.29 | Rm [34]: 2.118 |
| CC(C)(CO)NC(=O)/C=C/c1ccccc1 | Non-toxic | Non-toxic | inactive | Non-toxic | Active | inactive | inactive | inactive | inactive | inactive | Active | inactive | inactive | inactive | inactive | -0.63 | -0.5 | -0.25 | -0.14 | 0.29 | Activity [26]: Non-toxic; Activity [27]: Non-toxic; Activity [28]: Non-toxic; Rm [34]: 2.151 |
| CC(=O)OCC(C)NC(=O)/C=C/c1ccccc1 (racemic) | Non-toxic | Non-toxic | inactive | Non-toxic | inactive | inactive | inactive | inactive | inactive | inactive | Active | inactive | Active | inactive | inactive | -0.58 | -0.48 | -0.21 | -0.07 | 0.19 | Activity [1]: Non-toxic; Activity [2]: Non-toxic; Activity [3]: Non-toxic; Activity [4]: Non-toxic; Activity [5]: Non-toxic; Activity [6]: inactive; Activity [7]: inactive; Activity [8]: inactive; Activity [9]: inactive; Activity [10]: inactive; Activity [26]: Non-toxic; Activity [27]: Non-toxic; Activity [28]: Non-toxic; Rm [34]: 1.88 |
| O=C(/C=C/c1ccccc1)NCCCCCO | Non-toxic | Non-toxic | inactive | Non-toxic | inactive | inactive | inactive | inactive | inactive | inactive | inactive | inactive | inactive | inactive | inactive | -0.69 | -0.52 | -0.27 | -0.18 | 0.19 | Activity [26]: Non-toxic; Activity [27]: Non-toxic; Activity [28]: Non-toxic; Rm [34]: 1.983 |
| COC(=O)C(NC(=O)/C=C/c1ccccc1)C(C)C (racemic) | Non-toxic | Non-toxic | inactive | Non-toxic | inactive | inactive | inactive | inactive | inactive | inactive | Active | inactive | inactive | inactive | inactive | -0.52 | -0.31 | -0.03 | 0.05 | 0.58 | Activity [26]: Non-toxic; Activity [27]: Non-toxic; Activity [28]: Non-toxic; Rm [34]: 2.742 |
